Laboratory results taken from ChEMBL document CHEMBL4706645, “The discovery of novel small molecule allosteric activators of aldehyde dehydrogenase 2” (Eur J Med Chem, 2021).
The source made the active and inactive calls. The calls are words filed in the database; no cut-off is given here.

What follows are compounds tested against T1, Aldehyde dehydrogenase, mitochondrial (Homo sapiens) (UniProt P05091) (assay: Allosteric activation of recombinant human full-length ALDH2 (18 to 517 residues) expressed in Escherichia coli at 100 uM using acetaldehyde as substrate measured after 3 hrs in presence of NAD+ by […] relative to Alda-1). Settings: not given.
T1 sequence (whole entry): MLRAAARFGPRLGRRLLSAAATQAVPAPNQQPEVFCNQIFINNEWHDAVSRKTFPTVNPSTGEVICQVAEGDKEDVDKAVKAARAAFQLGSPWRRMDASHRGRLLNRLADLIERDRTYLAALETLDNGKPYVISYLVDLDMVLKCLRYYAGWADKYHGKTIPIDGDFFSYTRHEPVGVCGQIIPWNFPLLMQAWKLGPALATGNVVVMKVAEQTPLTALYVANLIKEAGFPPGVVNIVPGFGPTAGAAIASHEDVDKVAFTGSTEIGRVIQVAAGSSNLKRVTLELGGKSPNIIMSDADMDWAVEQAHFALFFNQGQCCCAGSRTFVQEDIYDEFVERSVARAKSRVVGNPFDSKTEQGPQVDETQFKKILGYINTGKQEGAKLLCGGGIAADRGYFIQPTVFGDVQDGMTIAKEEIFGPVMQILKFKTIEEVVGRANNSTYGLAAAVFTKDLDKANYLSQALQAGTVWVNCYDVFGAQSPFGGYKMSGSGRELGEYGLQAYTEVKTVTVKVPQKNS
In short: (§1)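 Read-out is absorbance at 450 nm, taken at room temperature. Starting concentrations are 5 mg/ml ALDH2, 25 mM acetaldehyde and 1 mM NAD+. Activity is the change in absorbance per minute (SlopeOD450). Maximum fold activation is calculated from ALDH2 activity with compound and corrected by the activity of the Alda-1 reference.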

fold change (FC)	SMILES
inactive	Fc1ccc(NCc2ccc3c(c2)OCO3)cc1
inactive	COc1ccc(CNc2ccc(N3CCCCC3)c(C(=O)NCC3CC3)c2)cc1F
12%	COc1ccc(CNc2ccc(N3CCC(F)(F)CC3)c(C(=O)NCC3CC3)c2)cc1F
23%	O=C(O)c1cc(NCc2ccc3c(c2)OCO3)ccc1N1CCOCC1
3%	COc1ccc(CNc2ccc(-c3ccccc3)c(C(=O)NCC3CC3)c2)cc1F
9%	O=C(O)c1cc(NCc2ccc(Cl)c(Cl)c2)ccc1N1CCOCC1
inactive	COc1ccc(C(=O)Nc2ccc(N3CCOCC3)c(C(=O)NCC3CC3)c2)cc1F
inactive	O=C(O)c1cc(NCc2ccc3c(c2)OCO3)ccc1Cl

Second part, the compound before the results:

SMILES	fold change (FC)
COc1ccc(CN(C)c2ccc(N3CCOCC3)c(C(=O)NCC3CC3)c2)cc1F	inactive
COc1ccc(CN(C(C)=O)c2ccc(N3CCOCC3)c(C(=O)NCC(C)(C)O)c2)cc1F	inactive
COc1ccc(CN(C(C)=O)c2ccc(N3CCOCC3)c(C(=O)NCC3(O)CC3)c2)cc1F	inactive
O=C(CCC(=O)OCC(=O)c1ccccc1Cl)Nc1ccc(Cl)cc1	6%
COc1ccc(CNc2ccc(N3CCC(F)CC3)c(C(=O)NCC3CC3)c2)cc1F	inactive
Clc1ccc(NCc2ccc3c(c2)OCO3)cc1Cl	inactive
Clc1cc(NCc2ccc3c(c2)OCO3)ccc1N1CCOCC1	inactive

Same assay, conditions: filed as activator

fold change (FC) [%]	SMILES
66	COc1ccc(CNc2ccc(N3CCOCC3)c(C(=O)N3CCCCC3)c2)cc1F
63	CCNC(=O)c1cc(NCc2ccc(OC)c(F)c2)ccc1N1CCOCC1
120	COc1ccc(CNc2ccc(N3CCOCC3)c(C(=O)NCC(C)(C)O)c2)cc1F

Second part, the compound before the results:

SMILES	fold change (FC) [%]
COc1ccc(CNc2ccc(N3CCOCC3)c(C(=O)NCC3CCC3)c2)cc1F	41
COc1ccc(CNc2ccc(N3CCC(O)CC3)c(C(=O)NCC3CC3)c2)cc1F	80
COc1ccc(CNc2cccc(C(=O)NCC3CC3)c2)cc1F	56
COc1ccc(CNc2ccc(N3CCOCC3)c(C(=O)NCC(C)C)c2)cc1F	92
COc1ccc(CNc2ccc(N3CCOCC3)c(C(=O)NC3CC3)c2)cc1F	94
COc1ccc(CNc2ccc(N3CCOCC3)c(C(=O)NCC3CC3)c2)cc1F	104
COc1ccc(CNc2ccc(N3CCOCC3)c(C(=O)NCC3(O)CC3)c2)cc1F	97
COc1ccc(CNc2ccc(N3CCOCC3)c(C(=O)NCC3CCCC3)c2)cc1F	51
CNC(=O)c1cc(NCc2ccc(OC)c(F)c2)ccc1N1CCOCC1	52
COc1ccc(CNc2ccc(N3CCOCC3)c(C(=O)NCC(C)(C)F)c2)cc1F	101
COc1ccc(CNc2ccc(N3CCOCC3)c(C(=O)NCC(C)(C)C)c2)cc1F	59
CCOC(=O)c1cc(NCc2ccc3c(c2)OCO3)ccc1N1CCOCC1	64
COc1ccc(CNc2ccc(C3CCOCC3)c(C(=O)NCC3CC3)c2)cc1F	53
CCCNC(=O)c1cc(NCc2ccc(OC)c(F)c2)ccc1N1CCOCC1	97
COc1ccc(CNc2ccc(N3CCOCC3)c(C(=O)NCC3CCCCC3)c2)cc1F	80

These compounds were tested on Rattus norvegicus (assay: (§2) Protection against middle cerebral artery occlusion-induced Sprague-Dawley rat model of ischemic stroke-like event assessed as reduction in brain infarct size at 50 ug, icv pretreated for 5 mins followed by MCAO surgery for 2 hrs and subsequent reperfusion for 24 hrs by TCC staining based assay). Settings: dose 50.0 µg, time 26.08333 hrs.
Type: functional, organism-based

SMILES	Activity
O=C(NCc1ccc2c(c1)OCO2)c1c(Cl)cccc1Cl	Active

Each compound was assayed on Rattus norvegicus (assay: as §2, with “64” for “50”, “assay relative to control” for “assay”). Settings: dose 64 µg; time 26.0833 hrs; 26.08 h.
Type: functional
Set-up: scale not given: the % may be the effect or the level left

SMILES	Activity [%]
COc1ccc(CNc2ccc(N3CCOCC3)c(C(=O)NCC3CC3)c2)cc1F	70

What follows are compounds tested against T2, Aldehyde dehydrogenase, mitochondrial (Homo sapiens, UniProt P05091) (assay: Allosteric activation of recombinant human full-length ALDH2 (18 to 517 residues) expressed in Escherichia coli using acetaldehyde as substrate measured after 3 hrs in presence of NAD+ by […]). Settings: not given.
T2 sequence (P05091 whole entry): T1 sequence (whole entry)
In short: as §1

EC50 [µM]	SMILES
4.3	O=C(NCc1ccc2c(c1)OCO2)c1c(Cl)cccc1Cl
17.9	COc1ccc(CNc2ccc(N3CCOCC3)c(C(=O)NCC3CC3)c2)cc1F
